Measurements published in ChEMBL document CHEMBL2046373, “Discovery of a potent thiadiazole class of histamine h3 receptor antagonist for the treatment of diabetes” (ACS Med Chem Lett, 2012).

Legend:
Histamine H3 receptor [1] = biological target: Histamine H3 receptor (Mus musculus, UniProt P58406); experiment: Displacement of [3H]-N-alpha-methylhistamine from mouse recombinant histamine H3 receptor after 30 mins by scintillation counting
Histamine H3 receptor [2] = biological target: Histamine H3 receptor (Homo sapiens, UniProt Q9Y5N1); experiment: Displacement of [3H]-N-alpha-methylhistamine from human recombinant histamine H3 receptor after 30 mins by scintillation counting
[3] = AUC (0 to 6 hrs) in rat at 10 mg/kg, po; type: ADME, organism-based; set-up: time < 6 hr, dose 10 mg/kg, route oral; settings: plasma
Cytochrome P450 2D6 [4] = biological target: T1, Cytochrome P450 2D6 (Homo sapiens, UniProt P10635); experiment: Inhibition of CYP2D6 under co-incubation conditions; type: ADME; settings: read-out: INH
Cytochrome P450 2C9 [5] = biological target: T2, Cytochrome P450 2C9 (Homo sapiens, UniProt P11712); experiment: Inhibition of CYP2C9 under co-incubation conditions; type: ADME; settings: read-out: INH
Mus musculus [6] = experiment: Antihyperglycemic activity in STZ-induced type 2 diabetic model of ICR mouse assessed as reduction of non-fasting blood glucose level at 30 mg/kg, po qd for 2 days; type: functional
In short: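 Streptozotocin-diabetic ICR mice (STZ 80 mg/kg ip; blood glucose 250–500 mg/dL) received oral dosing at 30 mg/kg once daily. Non-fasting glucose was read daily before each dose. Data are mean ± SEM, n = 12/group, compared with vehicle (0) controls.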

Cytochrome P450 2C9 [7] = biological target: T2, Cytochrome P450 2C9; experiment: Inhibition of CYP2C9 under preincubation conditions; type: ADME; settings: read-out: INH
Mus musculus [8] = experiment: Ex vivo receptor occupancy of histamine H3 receptor in ICR mouse brain cortex using [3H]- N-alpha-Methylhistamine at 30 mg/kg, po after 30 mins by scintillation counting; type: functional
Cytochrome P450 3A4 [9] = biological target: T3, Cytochrome P450 3A4 (Homo sapiens, UniProt P08684); experiment: Inhibition of CYP3A4 under co-incubation conditions; type: ADME; settings: read-out: INH
[10] = Cmax in ICR mouse plasma at 30 mg/kg, po after 4 hrs; type: ADME, organism-based; set-up: dose 30 mg/kg, route oral
In short: (§1)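 ICR mice were given a single 30 mg/kg oral dose. Total brain and plasma concentrations were measured 4 h later, and the brain/plasma ratio was taken from these levels.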

[11] = Ratio of drug level in brain to plasma in ICR mouse; type: ADME; settings: read-out: BPR; in short: as §1
Cytochrome P450 2D6 [12] = biological target: T1, Cytochrome P450 2D6; experiment: Inhibition of CYP2D6 under preincubation conditions; type: ADME
[13] = Drug level in ICR mouse brain at 30 mg/kg, po after 4 hrs; type: ADME, organism-based; set-up: dose 30 mg/kg, route oral; settings: read-out: Drug uptake; in short: as §1
hERG (KCNH2) = hERG (KCNH2) (Homo sapiens, UniProt Q12809); experiment: Inhibition of human ERG at 10 uM by high-throughput rubidium efflux assay
Cytochrome P450 3A4 [14] = biological target: T3, Cytochrome P450 3A4; experiment: Inhibition of CYP3A4 under preincubation conditions; type: ADME; settings: read-out: INH
Mus musculus [15] = experiment: Antihyperglycemic activity in po dosed STZ-induced type 2 diabetic model of ICR mouse assessed as reduction of HbA1c level administered qd for 12 days; type: functional, organism-based
In short: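 STZ diet-induced obese type 2 diabetic mice were dosed orally once daily for 12 days at 10 and 30 mg/kg. The end point was change in glycated hemoglobin (HbA1c), compared with vehicle (0) controls.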

T3 sequence (P08684 whole entry): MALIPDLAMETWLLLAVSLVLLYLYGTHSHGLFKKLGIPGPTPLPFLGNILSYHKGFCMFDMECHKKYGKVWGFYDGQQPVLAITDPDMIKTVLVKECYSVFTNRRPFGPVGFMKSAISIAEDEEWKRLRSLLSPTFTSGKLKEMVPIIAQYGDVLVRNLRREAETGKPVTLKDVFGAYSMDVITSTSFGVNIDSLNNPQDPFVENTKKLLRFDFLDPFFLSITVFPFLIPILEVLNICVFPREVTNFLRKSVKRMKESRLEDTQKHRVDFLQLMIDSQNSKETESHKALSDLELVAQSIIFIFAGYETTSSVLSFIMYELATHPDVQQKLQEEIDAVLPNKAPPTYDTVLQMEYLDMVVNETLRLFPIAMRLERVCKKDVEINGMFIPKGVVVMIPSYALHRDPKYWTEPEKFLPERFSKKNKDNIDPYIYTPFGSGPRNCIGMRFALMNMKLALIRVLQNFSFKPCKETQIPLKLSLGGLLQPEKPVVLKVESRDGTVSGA
T2 sequence (P11712 whole entry): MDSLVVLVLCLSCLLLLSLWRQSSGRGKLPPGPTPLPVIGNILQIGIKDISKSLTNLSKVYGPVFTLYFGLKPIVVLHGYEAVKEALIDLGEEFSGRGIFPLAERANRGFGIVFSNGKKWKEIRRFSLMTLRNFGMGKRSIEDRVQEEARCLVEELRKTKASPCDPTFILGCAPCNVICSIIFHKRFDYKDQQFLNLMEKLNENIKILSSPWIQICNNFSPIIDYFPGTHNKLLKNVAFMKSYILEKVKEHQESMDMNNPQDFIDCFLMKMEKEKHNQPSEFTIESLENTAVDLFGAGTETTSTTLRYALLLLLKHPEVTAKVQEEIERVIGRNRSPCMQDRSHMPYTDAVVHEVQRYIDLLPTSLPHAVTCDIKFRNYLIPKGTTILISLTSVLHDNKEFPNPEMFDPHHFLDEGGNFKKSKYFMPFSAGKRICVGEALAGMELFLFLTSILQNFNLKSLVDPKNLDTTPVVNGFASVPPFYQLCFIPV
Sequence of Histamine H3 receptor (Homo sapiens, UniProt Q9Y5N1) (Q9Y5N1 whole entry): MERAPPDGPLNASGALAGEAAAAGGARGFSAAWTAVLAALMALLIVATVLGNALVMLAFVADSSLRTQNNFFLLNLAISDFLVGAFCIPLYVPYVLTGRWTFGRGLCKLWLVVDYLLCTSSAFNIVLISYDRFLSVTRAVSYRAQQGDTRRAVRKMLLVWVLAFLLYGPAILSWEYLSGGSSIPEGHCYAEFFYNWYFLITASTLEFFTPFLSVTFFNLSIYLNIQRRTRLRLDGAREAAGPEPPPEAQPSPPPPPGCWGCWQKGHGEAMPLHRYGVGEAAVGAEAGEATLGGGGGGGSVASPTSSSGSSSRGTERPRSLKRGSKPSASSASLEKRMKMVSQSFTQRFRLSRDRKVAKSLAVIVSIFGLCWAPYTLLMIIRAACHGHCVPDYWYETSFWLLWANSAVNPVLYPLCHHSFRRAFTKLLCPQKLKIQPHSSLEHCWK
Sequence of hERG (KCNH2) (Q12809 whole entry): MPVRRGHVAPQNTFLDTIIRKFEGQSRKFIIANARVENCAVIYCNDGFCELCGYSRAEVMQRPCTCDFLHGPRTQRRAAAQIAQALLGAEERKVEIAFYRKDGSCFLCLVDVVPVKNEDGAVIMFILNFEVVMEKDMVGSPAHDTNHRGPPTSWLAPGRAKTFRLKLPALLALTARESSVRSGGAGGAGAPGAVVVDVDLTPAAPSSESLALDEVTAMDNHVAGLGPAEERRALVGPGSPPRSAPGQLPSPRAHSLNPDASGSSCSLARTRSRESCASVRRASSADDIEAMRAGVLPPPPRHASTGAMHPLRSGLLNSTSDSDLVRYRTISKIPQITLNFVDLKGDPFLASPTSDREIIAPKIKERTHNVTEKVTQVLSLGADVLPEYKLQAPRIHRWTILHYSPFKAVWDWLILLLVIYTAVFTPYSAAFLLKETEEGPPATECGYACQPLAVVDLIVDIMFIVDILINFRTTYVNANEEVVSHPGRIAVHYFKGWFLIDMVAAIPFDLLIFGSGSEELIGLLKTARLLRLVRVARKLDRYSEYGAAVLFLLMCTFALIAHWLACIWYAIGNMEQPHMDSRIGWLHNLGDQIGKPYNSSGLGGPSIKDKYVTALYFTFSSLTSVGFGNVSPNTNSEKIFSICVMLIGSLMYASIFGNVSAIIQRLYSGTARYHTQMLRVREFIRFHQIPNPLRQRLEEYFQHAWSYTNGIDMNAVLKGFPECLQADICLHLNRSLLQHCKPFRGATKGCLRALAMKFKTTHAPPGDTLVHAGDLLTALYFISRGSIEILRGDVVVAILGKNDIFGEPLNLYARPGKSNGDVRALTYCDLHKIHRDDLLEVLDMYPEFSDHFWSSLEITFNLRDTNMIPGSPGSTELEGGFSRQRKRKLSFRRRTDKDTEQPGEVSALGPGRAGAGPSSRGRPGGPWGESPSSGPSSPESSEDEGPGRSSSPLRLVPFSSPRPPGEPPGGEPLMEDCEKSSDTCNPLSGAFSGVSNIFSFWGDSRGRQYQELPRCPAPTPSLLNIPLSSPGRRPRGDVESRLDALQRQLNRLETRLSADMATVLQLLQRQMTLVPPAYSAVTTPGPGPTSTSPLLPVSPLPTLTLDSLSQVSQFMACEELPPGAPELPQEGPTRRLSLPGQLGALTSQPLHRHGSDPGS
Sequence of Histamine H3 receptor (Mus musculus, UniProt P58406) (P58406 whole entry): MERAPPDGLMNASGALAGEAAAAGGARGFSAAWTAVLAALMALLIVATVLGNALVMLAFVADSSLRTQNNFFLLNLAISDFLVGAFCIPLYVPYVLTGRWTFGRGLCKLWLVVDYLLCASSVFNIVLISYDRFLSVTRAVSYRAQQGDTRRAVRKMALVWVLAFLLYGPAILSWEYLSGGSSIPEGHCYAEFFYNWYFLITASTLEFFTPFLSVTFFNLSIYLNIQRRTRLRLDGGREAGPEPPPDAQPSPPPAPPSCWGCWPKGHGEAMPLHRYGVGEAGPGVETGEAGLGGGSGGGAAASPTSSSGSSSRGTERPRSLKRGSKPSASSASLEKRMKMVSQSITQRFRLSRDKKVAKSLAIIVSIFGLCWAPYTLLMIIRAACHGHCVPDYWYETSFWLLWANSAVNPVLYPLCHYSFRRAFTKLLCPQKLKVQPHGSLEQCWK
T1 sequence (P10635 whole entry): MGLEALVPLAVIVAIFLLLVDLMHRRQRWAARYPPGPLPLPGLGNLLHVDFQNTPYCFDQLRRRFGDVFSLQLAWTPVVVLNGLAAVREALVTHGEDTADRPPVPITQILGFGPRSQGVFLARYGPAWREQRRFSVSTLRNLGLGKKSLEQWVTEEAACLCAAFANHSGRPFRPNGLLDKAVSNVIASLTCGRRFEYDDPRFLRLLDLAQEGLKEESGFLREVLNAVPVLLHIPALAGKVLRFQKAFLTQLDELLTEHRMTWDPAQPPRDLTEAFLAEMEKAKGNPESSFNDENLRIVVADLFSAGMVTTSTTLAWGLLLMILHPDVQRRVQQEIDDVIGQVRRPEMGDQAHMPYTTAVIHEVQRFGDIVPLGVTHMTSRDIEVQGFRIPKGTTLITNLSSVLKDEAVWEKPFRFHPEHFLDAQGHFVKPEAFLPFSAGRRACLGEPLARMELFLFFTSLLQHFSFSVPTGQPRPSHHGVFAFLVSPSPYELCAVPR

Row | Compound | Ki (Histamine H3 receptor [1]) [nM] | Ki (Histamine H3 receptor [2]) [nM] | other results
1 | O=C1CCCCN1c1nnc(N2CCC(N3CCCCC3)CC2)s1 | 120 | 120 | 
2 | CC1CN(c2nnc(N3CCC(N4CCCCC4)CC3)s2)CC(C)O1 (stereo unspecified) | 35 | 53 | AUC(0-t) at 6 h [3]: 4320 ng·h/mL
3 | O=C(Nc1nnc(N2CCC(N3CCCCC3)CC2)s1)NC1CCCC1 | 47 |  | 
4 | COC1CCCN(c2nnc(N3CCC(N4CCCCC4)CC3)s2)C1 (stereo unspecified) | 46 | 37 | 
5 | FC1(F)CCN(c2nnc(N3CCC(N4CCCCC4)CC3)s2)C1 | 61 | 61 | AUC(0-t) at 6 h [3]: 545 ng·h/mL
6 | OC1CCCN(c2nnc(N3CCC(N4CCCCC4)CC3)s2)C1 (stereo unspecified) | 68 | 46 | 
7 | FC1(F)CCN(c2nnc(N3CCC(N4CCCCC4)CC3)s2)CC1 | 18 | 15 | AUC(0-t) at 6 h [3]: 2490 ng·h/mL
8 | O=C1N(c2ccccc2)CCCN1c1nnc(N2CCC(N3CCCCC3)CC2)s1 | 32 | 30 | 
9 | O=C1N(c2nnc(N3CCC(N4CCCCC4)CC3)s2)CCN1C1CCCC1 | 53 | 34 | 
10 | c1ccc(C2CN(c3nnc(N4CCC(N5CCCCC5)CC4)s3)CCO2)nc1 (single isomer, unassigned; enantiomer 2) [listing 2 of 2 here] |  |  | Activity (Mus musculus [15]): Dose-dependent effect

More lines, main results first:

Row | Ki (Histamine H3 receptor [1]) [nM] | Ki (Histamine H3 receptor [2]) [nM] | Compound | other results
11 | 49 | 12 | C1=C(c2ccccn2)CN(c2nnc(N3CCC(N4CCCCC4)CC3)s2)CC1 | 
12 | 110 | 75 | c1ccc(C2CCCN(c3nnc(N4CCC(N5CCCCC5)CC4)s3)C2)cc1 (stereo unspecified) | 
13 | 4 | 3 | c1ccc(C2CN(c3nnc(N4CCC(N5CCCCC5)CC4)s3)CCO2)nc1 (single isomer, unassigned; enantiomer 2) [listing 1 of 2 here] | IC50 (Cytochrome P450 2D6 [4]): > 20000 nM; IC50 (Cytochrome P450 2C9 [5]): > 20000 nM; Activity (Mus musculus [6]): 104.5 mg/dL; IC50 (Cytochrome P450 2C9 [7]): > 20000 nM; Activity (Mus musculus [8]): 74%; IC50 (Cytochrome P450 3A4 [9]): > 20000 nM; Cmax [10]: 1500 ng/mL; Kp [11]: 0.016; INH (Cytochrome P450 2D6 [12]): > 20 µM; concentration at 4 h [13]: 24 ng/g; inhibition at 10 µM (hERG (KCNH2)): 26%; IC50 (Cytochrome P450 3A4 [14]): > 20000 nM
14 | 67 | 34 | c1ccc(C2CN(c3nnc(N4CCC(N5CCCCC5)CC4)s3)CCO2)nc1 (stereo in doubt; 5t) | 
15 | 54 | 11 | COC1(c2ccccn2)CCCN(c2nnc(N3CCC(N4CCCCC4)CC3)s2)C1 (stereo unspecified) | 
16 | 16 | 8 | c1cnc(C2CN(c3nnc(N4CCC(N5CCCCC5)CC4)s3)CCO2)cn1 (stereo unspecified) | 
17 | 5 | 3 | C1=C(c2ccccn2)CCCN1c1nnc(N2CCC(N3CCCCC3)CC2)s1 | IC50 (Cytochrome P450 2D6 [4]): > 20000 nM; IC50 (Cytochrome P450 2C9 [5]): > 20000 nM; IC50 (Cytochrome P450 2C9 [7]): > 20000 nM; Activity (Mus musculus [8]): 85%; IC50 (Cytochrome P450 3A4 [9]): > 20000 nM; Cmax [10]: 1470 ng/mL; INH (Cytochrome P450 2D6 [12]): > 20 µM; concentration at 4 h [13]: 1040 ng/g; inhibition at 10 µM (hERG (KCNH2)): 54%; IC50 (Cytochrome P450 3A4 [14]): > 20000 nM
18 | 55 | 53 | OC1(c2ccccn2)CCCN(c2nnc(N3CCC(N4CCCCC4)CC3)s2)C1 (stereo unspecified) | 
19 | 77 | 67 | OC1(c2ncccn2)CCCN(c2nnc(N3CCC(N4CCCCC4)CC3)s2)C1 (stereo unspecified) | 
20 | 56 | 66 | FC1CCCN(c2nnc(N3CCC(N4CCCCC4)CC3)s2)C1 (stereo unspecified) | 
21 | 11 | 5 | c1ccc(C2CN(c3nnc(N4CCC(N5CCCCC5)CC4)s3)CCO2)nc1 (stereo in doubt; 5r) | 
22 | 44 | 14 | C1=C(c2ncccn2)CN(c2nnc(N3CCC(N4CCCCC4)CC3)s2)CC1 | 
23 | 7 | 4 | FC1(c2ccccn2)CCCN(c2nnc(N3CCC(N4CCCCC4)CC3)s2)C1 (stereo unspecified) | IC50 (Cytochrome P450 2D6 [4]): > 20000 nM; IC50 (Cytochrome P450 2C9 [5]): > 20000 nM; Activity (Mus musculus [6]): 67.91 mg/dL; IC50 (Cytochrome P450 2C9 [7]): > 20000 nM; Activity (Mus musculus [8]): 92%; IC50 (Cytochrome P450 3A4 [9]): > 20000 nM; Cmax [10]: 2970 ng/mL; Kp [11]: 0.227; INH (Cytochrome P450 2D6 [12]): > 20 µM; concentration at 4 h [13]: 674 ng/g; inhibition at 10 µM (hERG (KCNH2)): 16%; IC50 (Cytochrome P450 3A4 [14]): > 20000 nM
